From ChEMBL document CHEMBL1150800, “Multiple-dose escalation study of the safety, pharmacokinetics, and biologic activity of oral AMD070, a selective CXCR4 receptor inhibitor, in human subjects” (Antimicrob Agents Chemother, 2007)

Tests used:
[1] = Tmax in fasting healthy human at 200 mg, po administered as single dose; assay type: ADME, organism-based; conditions: in vivo
Procedure, shortened: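 Healthy male volunteers (cohort C, n=3) took one oral dose after an 8-h overnight fast and kept fasting to 1 h post-dose. Drug was measured by validated HPLC-MS/MS (positive electrospray), and Tmax was taken by noncompartmental analysis of individual curves.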

[2] = Oral bioavailability in rat; assay type: ADME, organism-based; conditions: in vivo
Homo sapiens [3] = test: Decrease in CD4 cell count in fasting healthy human at 400 mg, po administered every 12 hrs measured after 24 hrs relative to baseline; assay type: functional; design: scale not given: the % may be the effect or the level left
Procedure, shortened: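 CD4+ counts drawn before the first dose and at 2, 4, 6, 8 and 24 h after the final (seventh) q12h oral dose in fasting healthy men. Each post-dose value divided by the baseline value to give a ratio. Deviation from no effect tested by Wilcoxon rank sum, dose trend by Jonckheere-Terpstra.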

Homo sapiens [4] = test: Half life in fasting healthy human at 400 mg, po administered every 12 hrs; assay type: ADME, organism-based; conditions: in vivo
Procedure, shortened: (§1)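 Six healthy men per cohort dosed orally q12h for seven doses. Morning doses given after 8-h fast, with fasting until 1 h post-dose. After the final dose (72 h after the first) plasma was sampled predose and 0.5–24 h. Validated HPLC-MS/MS assay. Noncompartmental parameters (log-linear trapezoidal AUC) from all time points, summarized per cohort.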

[5] = Drug level in fasting healthy human at 400 mg, po administered every 12 hrs measured after 84 hrs; assay type: ADME, organism-based; conditions: in vivo, read-out: Drug uptake; procedure, shortened: as §1
[6] = AUC (0 to 12 hrs) in fasting healthy human at 100 mg, po administered every 12 hrs measured between 72 to 84 hrs postdose; assay type: ADME, organism-based; design: dose 100 mg, time < 12 hr, route oral; conditions: plasma; procedure, shortened: as §1
Homo sapiens [7] = test: Half life in fasting healthy human at 100 mg, po administered every 12 hrs; assay type: ADME, organism-based; conditions: in vivo; procedure, shortened: as §1
[8] = Drug level in fasting healthy human at 100 mg, po administered every 12 hrs measured after 84 hrs; assay type: ADME, organism-based; conditions: in vivo, read-out: Drug uptake; procedure, shortened: as §1
[9] = Drug level in fasting healthy human at 200 mg, po administered every 12 hrs measured after 84 hrs; assay type: ADME, organism-based; conditions: in vivo, read-out: Drug uptake; procedure, shortened: as §1
Homo sapiens [10] = test: Half life in fasting healthy human at 100 mg, po administered as single dose after 12 hrs; assay type: ADME, organism-based; conditions: in vivo
Procedure, shortened: (§2)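 Healthy male volunteers, three per cohort, one oral dose after 8-h overnight fast, fasting kept until 1 h post-dose. Plasma sampled predose and at 0.5, 1, 1.5, 2, 3, 4, 6, 8, 12, 16, 20, 24 h. Levels by validated HPLC-MS/MS (liquid-liquid extraction, positive-ion electrospray). Noncompartmental analysis, log-linear trapezoidal AUC, summarized per cohort.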

[11] = Tmax in fasting healthy human at 50 mg, po administered as single dose; assay type: ADME, organism-based; conditions: in vivo
Procedure, shortened: (§3)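 Healthy male volunteers, three per cohort, took one oral dose after an 8-h overnight fast and stayed fasting until 1 h post-dose. Tmax came from per-subject noncompartmental analysis, summarized by cohort.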

Homo sapiens [12] = test: Half life in fasting healthy human at 50 mg, po administered as single dose after 12 hrs; assay type: ADME, organism-based; conditions: in vivo; procedure, shortened: as §2
Homo sapiens [13] = test: Apparent volume of distribution in fasting healthy human at 100 mg, po administered every 12 hrs; assay type: ADME, organism-based; conditions: in vivo; procedure, shortened: as §1
Homo sapiens [14] = test: Apparent volume of distribution in fasting healthy human at 100 mg, po administered as single dose after 12 hrs; assay type: ADME, organism-based; conditions: in vivo; procedure, shortened: as §2
[15] = Tmax in fasting healthy human at 100 mg, po administered every 12 hrs; assay type: ADME, organism-based; conditions: in vivo
Procedure, shortened: (§4)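 Six healthy male volunteers per cohort received seven oral doses q12h. Morning doses followed an 8-h fast, with fasting continued until 1 h post-dose. After the final dose (72 h after the first), plasma was sampled pre-dose and at 0.5–24 h, and assayed by validated HPLC-MS/MS. Tmax came from individual noncompartmental analysis, summarized per cohort.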

Homo sapiens [16] = test: AUC ( 0 to infinity) in fasting healthy human at 400 mg, po administered as single dose after 12 hrs; assay type: ADME, organism-based, Plasma; design: dose 400 mg, time infinity, route oral; conditions: in vivo; procedure, shortened: as §2
[17] = Tmax in fasting healthy human at 400 mg, po administered as single dose; assay type: ADME, organism-based; conditions: in vivo; procedure, shortened: as §3
Homo sapiens [18] = test: AUC ( 0 to infinity) in fasting healthy human at 200 mg, po administered as single dose after 12 hrs; assay type: ADME, organism-based, Plasma; design: dose 200 mg, route oral, time infinity; conditions: in vivo; procedure, shortened: as §2
[19] = Drug level in fasting healthy human at 200 mg, po administered as single dose after 12 hrs; assay type: ADME, organism-based; conditions: in vivo, read-out: Drug uptake; procedure, shortened: as §2
[20] = Cmax in fasting healthy human at 400 mg, po administered as single dose; assay type: ADME, organism-based; design: dose 400 mg, route oral; conditions: in vivo; procedure, shortened: as §2
[21] = AUC (0 to 12 hrs) in fasting healthy human at 400 mg, po administered every 12 hrs measured between 72 to 84 hrs postdose; assay type: ADME, organism-based; design: time < 12 hr, dose 400 mg, route oral; conditions: plasma; procedure, shortened: as §1
Homo sapiens [22] = test: Half life in fasting healthy human at 200 mg, po administered every 12 hrs; assay type: ADME, organism-based; conditions: in vivo; procedure, shortened: as §1
[23] = Tmax in fasting healthy human at 100 mg, po administered as single dose; assay type: ADME, organism-based; conditions: in vivo; procedure, shortened: as §2
[24] = Tmax in fasting healthy human at 200 mg, po administered every 12 hrs; assay type: ADME, organism-based; conditions: in vivo; procedure, shortened: as §4
[25] = Drug level in fasting healthy human at 200 mg, po administered every 12 hrs measured after 72 hrs; assay type: ADME, organism-based; conditions: in vivo, read-out: Drug uptake; procedure, shortened: as §1
[26] = Oral bioavailability in dog; assay type: ADME, organism-based, Canis lupus familiaris; conditions: in vivo
Homo sapiens [27] = test: AUC ( 0 to infinity) in fasting healthy human at 100 mg, po administered as single dose after 12 hrs; assay type: ADME, organism-based, Plasma; design: dose 100 mg, route oral, time infinity; conditions: in vivo; procedure, shortened: as §2
[28] = Cmax in fasting healthy human at 100 mg, po administered every 12 hrs; assay type: ADME, organism-based; design: dose 100 mg, route oral; conditions: in vivo; procedure, shortened: as §1

Tmax [1]: 1 h | bioavailability [2]: 20% | t1/2 (Homo sapiens [4]): 12 h | concentration at 84 h [5]: 137 ng/mL | AUC at 12 h [6]: 937 ng·h/mL | t1/2 (Homo sapiens [7]): 15.9 h | concentration at 84 h [8]: 12 ng/mL | concentration at 84 h [9]: 33 ng/mL | t1/2 (Homo sapiens [10]): 7.6 h | Tmax [11]: 1.5 h | t1/2 (Homo sapiens [12]): 10.8 h | Vd (Homo sapiens [13]): 2663 L | Vd (Homo sapiens [14]): 3940 L | Tmax [15]: 1.7 h | AUC (Homo sapiens [16]): 6716 ng·h/mL | Tmax [17]: 1.5 h | AUC (Homo sapiens [18]): 1695 ng·h/mL | concentration at 12 h [19]: 11.6 ng/mL | Cmax [20]: 1400 ng/mL | AUC at 12 h [21]: 7660 ng·h/mL | t1/2 (Homo sapiens [22]): 11.2 h | Tmax [23]: 1.5 h | Tmax [24]: 1.8 h | concentration at 72 h [25]: 31 ng/mL | bioavailability [26]: 80% | AUC (Homo sapiens [27]): 358 ng·h/mL | Cmax [28]: 461 ng/mL
SMILES: NCCCCN(Cc1nc2ccccc2[nH]1)[C@H]1CCCc2cccnc21 [MAVORIXAFOR]
Activity (Homo sapiens [3]): 80%
